# Laboratory results from ChEMBL document CHEMBL1177760, “Antioxidative activities of histidine containing caffeic acid-dipeptides” (Bioorg Med Chem Lett, 2010).
# Experiments:
# [1] = test system: Radical scavenging activity; assay: Antioxidant activity assessed as DPPH free radical scavenging activity at 25 uM after 20 mins relative to control; type: functional
# How it was run: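 DPPH radical scavenging run in methanol and in acetate-buffered (pH 5.5) methanol; antioxidant:DPPH molar ratio 0.25; triplicate, repeated five times; mean ± standard error.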
# [2] = Antioxidant activity against lipid peroxidation at 90 uM after 10 hrs by ferric thiocyanate method relative to control; type: functional
# How it was run: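 Linoleic acid (>99%) emulsified with Tween 20, biphasic autoxidation system; each antioxidant at 90 µM final, held at 50 °C in the dark; lipid peroxidation read by ferric thiocyanate absorbance at 10 h, expressed as percent inhibition (%Pi) against untreated control; triplicate, mean ± standard error.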
# [3] = target: Xanthine dehydrogenase/oxidase (Homo sapiens, UniProt P47989); assay: Inhibition of xanthine oxidase after 15 mins; details: 0.25 h
# How it was run: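 Xanthine oxidase inhibition with test agent at 0.1 mM; triplicate, mean ± standard error.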
# Xanthine dehydrogenase/oxidase, sequence (P47989 whole entry): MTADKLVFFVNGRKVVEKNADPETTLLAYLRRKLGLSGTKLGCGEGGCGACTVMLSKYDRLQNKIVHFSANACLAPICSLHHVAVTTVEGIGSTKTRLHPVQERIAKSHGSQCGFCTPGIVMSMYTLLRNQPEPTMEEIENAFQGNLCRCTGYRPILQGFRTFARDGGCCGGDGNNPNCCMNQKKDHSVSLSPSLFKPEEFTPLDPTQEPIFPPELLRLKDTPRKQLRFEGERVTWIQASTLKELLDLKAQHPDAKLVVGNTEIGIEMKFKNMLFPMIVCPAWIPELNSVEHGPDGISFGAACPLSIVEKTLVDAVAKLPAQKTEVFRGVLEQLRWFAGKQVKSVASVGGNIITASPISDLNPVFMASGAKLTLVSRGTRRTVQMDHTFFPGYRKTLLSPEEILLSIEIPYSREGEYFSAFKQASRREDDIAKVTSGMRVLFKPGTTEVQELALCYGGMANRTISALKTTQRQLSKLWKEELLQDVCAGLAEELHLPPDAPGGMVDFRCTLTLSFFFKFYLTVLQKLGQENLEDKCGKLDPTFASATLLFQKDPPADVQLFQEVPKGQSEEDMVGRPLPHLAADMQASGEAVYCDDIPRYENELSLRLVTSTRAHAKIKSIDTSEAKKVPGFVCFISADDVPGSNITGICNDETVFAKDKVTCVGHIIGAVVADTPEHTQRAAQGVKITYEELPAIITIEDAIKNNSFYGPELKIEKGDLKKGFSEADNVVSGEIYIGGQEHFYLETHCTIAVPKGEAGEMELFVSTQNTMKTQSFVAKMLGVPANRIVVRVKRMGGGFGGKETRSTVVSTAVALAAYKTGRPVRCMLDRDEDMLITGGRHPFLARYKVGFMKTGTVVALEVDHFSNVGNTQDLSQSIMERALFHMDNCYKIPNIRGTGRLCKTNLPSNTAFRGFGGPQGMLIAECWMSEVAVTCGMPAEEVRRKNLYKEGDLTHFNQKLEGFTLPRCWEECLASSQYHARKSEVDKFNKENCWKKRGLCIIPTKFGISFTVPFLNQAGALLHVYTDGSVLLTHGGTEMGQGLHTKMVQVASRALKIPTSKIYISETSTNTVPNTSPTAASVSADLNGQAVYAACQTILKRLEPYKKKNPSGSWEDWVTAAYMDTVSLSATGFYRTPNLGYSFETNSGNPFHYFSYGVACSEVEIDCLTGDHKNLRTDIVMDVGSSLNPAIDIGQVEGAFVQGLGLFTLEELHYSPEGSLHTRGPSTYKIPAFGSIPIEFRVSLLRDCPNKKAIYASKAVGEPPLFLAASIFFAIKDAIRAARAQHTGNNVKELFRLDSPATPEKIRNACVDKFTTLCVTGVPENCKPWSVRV
SMILES,Activity [1],Activity [2],inhibition (INH) [3]
NCCCC[C@H](NC(=O)/C=C/c1ccc(O)c(O)c1)C(=O)N[C@@H](Cc1cnc[nH]1)C(N)=O,65%,84%,
NC(=O)[C@H](Cc1ccccc1)NC(=O)[C@H](Cc1cnc[nH]1)NC(=O)/C=C/c1ccc(O)c(O)c1,,72%,
C[C@H](NC(=O)/C=C/c1ccc(O)c(O)c1)C(=O)N[C@@H](Cc1cnc[nH]1)C(N)=O,,84%,
NC(=O)[C@H](CO)NC(=O)[C@H](Cc1cnc[nH]1)NC(=O)/C=C/c1ccc(O)c(O)c1,,71%,
NCCCC[C@H](NC(=O)[C@H](Cc1cnc[nH]1)NC(=O)/C=C/c1ccc(O)c(O)c1)C(N)=O,54%,76%,
NC(=O)[C@H](Cc1cnc[nH]1)NC(=O)[C@H](CO)NC(=O)/C=C/c1ccc(O)c(O)c1,,83%,
NC(=O)[C@H](Cc1cnc[nH]1)NC(=O)[C@H](Cc1ccccc1)NC(=O)/C=C/c1ccc(O)c(O)c1,59%,80%,
NC(=O)[C@H](Cc1cnc[nH]1)NC(=O)CCNC(=O)/C=C/c1ccc(O)c(O)c1,70%,64%,
COc1ccc(O)c(C(C)(C)C)c1.COc1ccc(O)cc1C(C)(C)C,62%,86%,
O=C(O)/C=C/c1ccc(O)c(O)c1,47%,,
C[C@H](NC(=O)[C@H](Cc1cnc[nH]1)NC(=O)/C=C/c1ccc(O)c(O)c1)C(N)=O,,66%,
NC(=O)[C@H](Cc1cnc[nH]1)NC(=O)[C@@H]1CCCN1C(=O)/C=C/c1ccc(O)c(O)c1,71%,87%,52%
NC(=O)[C@H](CS)NC(=O)[C@H](Cc1cnc[nH]1)NC(=O)/C=C/c1ccc(O)c(O)c1,,79%,
NC(=O)CCNC(=O)[C@H](Cc1cnc[nH]1)NC(=O)/C=C/c1ccc(O)c(O)c1,,71%,
NC(=O)[C@H](Cc1cnc[nH]1)NC(=O)[C@H](CC(=O)O)NC(=O)/C=C/c1ccc(O)c(O)c1,52%,82%,
NC(=O)[C@@H]1CCCN1C(=O)[C@H](Cc1cnc[nH]1)NC(=O)/C=C/c1ccc(O)c(O)c1,,61%,
NC(=O)[C@H](CC(=O)O)NC(=O)[C@H](Cc1cnc[nH]1)NC(=O)/C=C/c1ccc(O)c(O)c1,49%,73%,
NC(=O)[C@H](Cc1cnc[nH]1)NC(=O)[C@H](CS)NC(=O)/C=C/c1ccc(O)c(O)c1,,84%,
NC(=O)[C@H](Cc1cnc[nH]1)NC(=O)[C@H](Cc1cnc[nH]1)NC(=O)/C=C/c1ccc(O)c(O)c1,,80%,
NC(=O)[C@H](Cc1ccccc1)NC(=O)/C=C/c1ccc(O)c(O)c1,51%,73%,
